Source: PubChem BioAssay AID588831 (Broad Institute, 2011)
The source made the active and inactive calls.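 How the source made its calls: active means compounds lowering dye-labelled HDL uptake whose fitted half-maximal concentration is at most double the top tested dose; inconclusive means flat fit with moderate inhibition, or an unreliable curve fit; inactive means the rest.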

Target: Scavenger receptor class B member 1 (Mus musculus) (UniProt Q61009)
Experiment: HDL uptake after compound washout, mSR-BI cells – ldlA[mSR-BI] CHO cells, fluorescence, dry powder, mechanism study for SR-BI HDL uptake inhibitor project, dose response (AID 588831)
Conditions: DiI-HDL uptake after washout
Method in brief: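 Assay system: ldlA[mSR-BI] CHO cells, LDL-receptor-deficient, overexpressing mouse SR-BI | Schedule: 2 h compound pretreatment at 37 °C, 3 h DiI-HDL uptake | Signal: DiI fluorescence, bottom read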

Sequence of Scavenger receptor class B member 1 (Mus musculus) (Q61009 whole entry, looked up): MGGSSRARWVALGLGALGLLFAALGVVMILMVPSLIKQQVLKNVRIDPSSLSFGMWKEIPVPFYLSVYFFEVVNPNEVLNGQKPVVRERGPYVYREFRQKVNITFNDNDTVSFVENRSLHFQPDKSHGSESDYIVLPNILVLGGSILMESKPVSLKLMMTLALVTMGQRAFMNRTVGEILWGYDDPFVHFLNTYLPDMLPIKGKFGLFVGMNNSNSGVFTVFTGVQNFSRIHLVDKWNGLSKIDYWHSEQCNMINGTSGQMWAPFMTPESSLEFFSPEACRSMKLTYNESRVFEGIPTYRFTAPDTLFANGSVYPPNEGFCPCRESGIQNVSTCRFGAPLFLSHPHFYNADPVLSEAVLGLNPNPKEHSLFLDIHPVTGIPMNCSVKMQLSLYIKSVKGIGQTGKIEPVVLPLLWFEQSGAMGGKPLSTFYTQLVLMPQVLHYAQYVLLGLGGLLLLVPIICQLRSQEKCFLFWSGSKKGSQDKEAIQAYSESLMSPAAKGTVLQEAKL

AC50 | activity change, negative = inhibition (at 35 µM (top of the series)) | Structure (SMILES)
0.987 nM |  | CCCCCCC1CCC/C1=N\NC(N)=S (stereo not drawn)
 | inactive | C[C@H](C(=O)NC1CCCC1)N(C(=O)Cn1nnc(-c2ccc3c(c2)OCO3)n1)C1CCCCC1
315 nM |  | COCC(=O)N1CCc2cc(-c3csc(NC(=O)c4cc(OC)cc(OC)c4)n3)ccc21
